Data on 17 molecules can be found in ChEMBL document CHEMBL4387700, “A novel, potent, and orally bioavailable thiazole HCV NS5A inhibitor for the treatment of hepatitis C virus” (Eur J Med Chem, 2019).

The structures appear in SMILES notation.

The nature of the data set: Cytotoxicity against human HuH7 cells assessed as reduction in cell viability by MTS assay. In kind it is cell-based, Huh-7. Summed up:
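Viability of Huh-7 cells was read by MTS assay.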

With `COC(=O)N[C@@H](CC(C)C)C(=O)N1CCC[C@H]1c1ncc(-c2ccc(-c3ccc(-c4cnc([C@@H]5CCCN5C(=O)[C@H](CC(C)C)NC(=O)OC)s4)cc3)cc2)s1`, the CC50 was over 50 µM. Then `O=C(N[C@@H](C(=O)N1CCC[C@H]1c1ncc(-c2ccc(-c3ccc(-c4cnc([C@@H]5CCCN5C(=O)[C@H](NC(=O)C5CC5)C5CCCCC5)s4)cc3)cc2)s1)C1CCCCC1)C1CC1`, with over 50 µM. In the case of `COC(=O)N[C@@H](C(=O)N1CCC[C@H]1c1ncc(-c2ccc(-c3ccc(-c4cnc([C@@H]5CCCN5C(=O)[C@H](NC(=O)OC)c5ccccc5)s4)cc3)cc2)s1)c1ccccc1` it was over 50 µM. In the case of `CCC(=O)N[C@@H](C(=O)N1CCC[C@H]1c1ncc(-c2ccc(-c3ccc(-c4cnc([C@@H]5CCCN5C(=O)[C@H](NC(=O)CC)c5ccccc5)s4)cc3)cc2)s1)c1ccccc1` it was over 50 µM. `O=C(N[C@@H](C(=O)N1CCC[C@H]1c1ncc(-c2ccc(-c3ccc(-c4cnc([C@@H]5CCCN5C(=O)[C@H](NC(=O)c5ccccc5)c5ccccc5)s4)cc3)cc2)s1)c1ccccc1)c1ccccc1`: the half-maximal cytotoxic concentration (CC50) is over 50 µM.

For the molecule `CCN(CC)CCC(=O)N[C@@H](C(=O)N1CCC[C@H]1c1ncc(-c2ccc(-c3ccc(-c4cnc([C@@H]5CCCN5C(=O)[C@H](NC(=O)CCN(CC)CC)c5ccccc5)s4)cc3)cc2)s1)c1ccccc1`, the CC50 was over 50 µM. Then `O=C(Cc1ccccc1)N[C@H](C(=O)N1CCC[C@H]1c1ncc(-c2ccc(-c3ccc(-c4cnc([C@@H]5CCCN5C(=O)[C@H](NC(=O)Cc5ccccc5)c5ccccc5)s4)cc3)cc2)s1)c1ccccc1`, with over 50 µM; and `O=C(N[C@@H](C(=O)N1CCC[C@H]1c1ncc(-c2ccc(-c3ccc(-c4cnc([C@@H]5CCCN5C(=O)[C@H](NC(=O)c5cccnc5)c5ccccc5)s4)cc3)cc2)s1)c1ccccc1)c1cccnc1`, with over 50 µM. In the case of `O=C(N[C@H](C(=O)N1CCC[C@H]1c1ncc(-c2ccc(-c3ccc(-c4cnc([C@@H]5CCCN5C(=O)[C@H](NC(=O)c5ccoc5)c5ccccc5)s4)cc3)cc2)s1)c1ccccc1)c1ccoc1`, the CC50 was over 50 µM.

`O=C(N[C@H](C(=O)N1CCC[C@H]1c1ncc(-c2ccc(-c3ccc(-c4cnc([C@@H]5CCCN5C(=O)[C@H](NC(=O)c5ccsc5)c5ccccc5)s4)cc3)cc2)s1)c1ccccc1)c1ccsc1`: the CC50 is over 50 µM. In the case of `CS(=O)(=O)N[C@H](C(=O)N1CCC[C@H]1c1ncc(-c2ccc(-c3ccc(-c4cnc([C@@H]5CCCN5C(=O)[C@H](NS(C)(=O)=O)c5ccccc5)s4)cc3)cc2)s1)c1ccccc1` it was over 50 µM. Then `CCCCCC(=O)N[C@H](C(=O)N1CCC[C@H]1c1ncc(-c2ccc(-c3ccc(-c4cnc([C@@H]5CCCN5C(=O)[C@H](NC(=O)CCCCC)c5ccccc5)s4)cc3)cc2)s1)c1ccccc1`, with over 50 µM; and `CC(C)(C)C(=O)N[C@H](C(=O)N1CCC[C@H]1c1ncc(-c2ccc(-c3ccc(-c4cnc([C@@H]5CCCN5C(=O)[C@H](NC(=O)C(C)(C)C)c5ccccc5)s4)cc3)cc2)s1)c1ccccc1`, with over 50 µM.

In the case of `O=C(N[C@H](C(=O)N1CCC[C@H]1c1ncc(-c2ccc(-c3ccc(-c4cnc([C@@H]5CCCN5C(=O)[C@H](NC(=O)c5ccco5)c5ccccc5)s4)cc3)cc2)s1)c1ccccc1)c1ccco1`, the half-maximal cytotoxic concentration (CC50) was over 50 µM. Then `O=C(N[C@@H](C(=O)N1CCC[C@H]1c1ncc(-c2ccc(-c3ccc(-c4cnc([C@@H]5CCCN5C(=O)[C@H](NC(=O)N5CCCCC5)c5ccccc5)s4)cc3)cc2)s1)c1ccccc1)N1CCCCC1`, with over 50 µM; and `COC(=O)N[C@H](C(=O)N1CCC[C@H]1c1ncc(-c2ccc(-c3ccc(-c4cnc([C@@H]5CCCN5C(=O)[C@@H](NC(=O)OC)C(C)C)s4)cc3)cc2)s1)C(C)C`, with over 50 µM.

Take `CCCCC(=O)N[C@@H](C(=O)N1CCC[C@H]1c1ncc(-c2ccc(-c3ccc(-c4cnc([C@@H]5CCCN5C(=O)[C@H](NC(=O)CCCC)c5ccccc5)s4)cc3)cc2)s1)c1ccccc1`: the CC50 was over 50 µM.
